Sampled rows, rich in hits. Any-hit rate of the full collection: about 3.5%.
MrgX1 ag – activates human MrgX1 receptor signaling. Q96LB2. MrgX1-HEK293 cells, Fluo-4 calcium fluorescence, agonist mode; active compounds read high. B-score at 10 µM. 0.44% of 310,000 active. AID 588627;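 active = calcium response B-score plate-corrected fluorescence ratio at least 3 library SD, with starting fluorescence B-score inside 5 SD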
Target sequence (Q96LB2 whole entry, looked up): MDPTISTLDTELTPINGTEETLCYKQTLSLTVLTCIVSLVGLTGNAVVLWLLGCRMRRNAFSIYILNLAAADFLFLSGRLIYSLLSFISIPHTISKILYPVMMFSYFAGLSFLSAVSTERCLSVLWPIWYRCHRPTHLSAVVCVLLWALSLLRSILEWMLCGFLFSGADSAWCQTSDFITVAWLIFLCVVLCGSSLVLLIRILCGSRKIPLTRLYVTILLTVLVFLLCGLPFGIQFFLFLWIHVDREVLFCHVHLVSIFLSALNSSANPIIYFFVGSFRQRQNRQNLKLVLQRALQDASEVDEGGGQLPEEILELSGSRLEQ
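System – MrgX1-expressing HEK293 cells · Incubation – cells plated overnight, dye loaded 0.5 h 37 °C, 0.5 h room temperature · Technique – kinetic Fluo-4 NW fluorescence of intracellular calcium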
RGS4 inh – inhibitors of human RGS4; HEK293 M3R/RGS4 inducible, Fluo-4 calcium flux; active compounds read high; triggered by carbachol at its EC20; B-score at 10 µM; 0.45% of 310,000 active;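 active = B-score, a plate-corrected calcium signal, over three deviations above library mean, with baseline fluorescence within five deviations of library mean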;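 note: RGS4 expression induced by doxycycline in cells with stable M3 receptor; B-score is computed from the integrated fluorescence ratio over baseline after carbachol; higher B-score means a larger calcium signal and so more RGS4 inhibition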
Target sequence (P49798 whole entry, looked up): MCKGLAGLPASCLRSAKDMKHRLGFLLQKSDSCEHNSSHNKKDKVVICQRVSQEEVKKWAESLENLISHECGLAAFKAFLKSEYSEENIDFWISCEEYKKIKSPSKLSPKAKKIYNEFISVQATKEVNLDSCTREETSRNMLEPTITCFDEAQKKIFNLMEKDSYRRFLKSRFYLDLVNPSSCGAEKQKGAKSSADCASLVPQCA
MrgX1 antagonist – blocks BAM8-22 activation of human MrgX1 receptor; MRGX1-HEK293 calcium flux, Fluo-4, BAM8-22 antagonism; active compounds read low; B-score at 10 µM; 1.3% of 310,000 active; AID 588676;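 active = calcium-response B-score plate-corrected more than 3 library SD below zero, starting fluorescence within 5 deviations, no agonist response on first addition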;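 note: peak minus trough fluorescence over baseline after final BAM8-22 challenge near maximal dose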
RGS4 pot – potentiators or activators of RGS4; HEK293 M3R/inducible RGS4, carbachol calcium flux Fluo4; active compounds read low; B-score at 10 µM; 0.92% of 310,000 active; AID 463111;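 active = B-score of the integrated calcium signal more than 4 SD below the library mean, with starting fluorescence not abnormally high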;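 note: negative B-score means reduced calcium response which marks RGS4 activation or potentiation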
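test system = HEK293 cells with stable M3R and inducible RGS4 | schedule = recording 10 s baseline at 1 Hz, 100 s post-agonist | technique = Fluo4-AM (2 µM) calcium-flux fluorescence, kinetic read | measure = Agonist-evoked peak-minus-minimum fluorescence over baseline, integrated ratio, B score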
MrgX1 allo act – human MrgX1 positive allosteric modulation, primary screen; Q96LB2; MrgX1-HEK293, Fluo-4 calcium flux, FDSS; active compounds read high; B-score at 10 µM; 0.63% of 310,000 active;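 active = plate-corrected calcium response at least 3 library SD above typical, normal starting fluorescence, not activating the receptor alone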;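 note: compound read alongside a low EC10 to EC30 dose of BAM8-22 agonist; peak minus trough fluorescence over baseline measured at the second addition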
MrgX1 ag confirm – reconfirmed activator of human MrgX1 receptor signaling; shares compounds with MrgX1 ag; MrgX1-HEK293, Fluo-4 calcium fluorescence, FDSS; activation, % at 10 µM; 78% of 600 active; AID 602412;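 active = calcium signal rise, corrected for plate position, at least 3 library SD high, with starting brightness within 5 such deviations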; note: reference of the scale not given here
HEK293 Ca flux – counter-screen for MrgX1 antagonists: effect in parental HEK293 cells; shares compounds with MrgX1 antagonist; Fluo-4 calcium fluorescence, FDSS; fluorescence ratio F(max-min)/F0 at 10 µM; 2% of 4,000 active; AID 624111;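 active = duplicate-averaged calcium fluorescence ratio at least three times the standard deviation of buffer wells, a nonspecific response in parental cells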
HEK293 Ca counter – counter-screen for MrgX1 allosteric activators: effect in parental HEK293 cells. shares compounds with MrgX1 antagonist. parental HEK293 calcium flux, Fluo-4 fluorescence ratio; active compounds read high. fluorescence ratio F(max-min)/F0 at 10 µM. 0.4% of 4,000 active. AID 624114;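 active = calcium fluorescence ratio, averaged over duplicates, at least 3 SD of the buffer-well ratio, meaning a nonspecific response in receptor-free cells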;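 note: untransfected parental HEK293 lacking MrgX1 used as counterscreen for MrgX1 allosteric activators; fluorescence change taken during the second addition on a kinetic imager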
HEK293 Ca cntr2 – MrgX1 activator counter-screen hit in parental HEK293 cells; shares compounds with MrgX1 antagonist; Fluo-4 calcium fluorescence (FDSS); active compounds read high; fluorescence ratio F(max-min)/F0 at 10 µM; 8.7% of 4,000 active;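 active = calcium fluorescence ratio at least three times the spread of buffer wells, meaning a non-specific response in parental cells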
* hit, by the source's call.

Results for CSc1ccc(C2NC(=O)c3c(sc4c3CCN(C)C4)N2)cc1 (stereo not given) ?
MrgX1 ag: 27.9*; RGS4 inh: inactive; MrgX1 antagonist: inactive; RGS4 pot: inactive; MrgX1 allo act: inactive; MrgX1 ag confirm: 100.8%*; HEK293 Ca flux: inactive; HEK293 Ca counter: inactive; HEK293 Ca cntr2: inactive

Results for Nc1ncccc1OCc1ccc(Cl)c(Cl)c1 ?
MrgX1 ag: 40.6*; RGS4 inh: inactive; MrgX1 antagonist: inactive; RGS4 pot: inactive; MrgX1 allo act: inactive; MrgX1 ag confirm: 172.1%*; HEK293 Ca flux: inactive; HEK293 Ca counter: inactive; HEK293 Ca cntr2: inactive

What do the screens show for `CC1(C)Cc2c(c(-c3ccco3)nc3sc4c(NCC5CCCO5)ncnc4c23)CO1` (stereo not given)?
MrgX1 ag: 49*; RGS4 inh: inactive; MrgX1 antagonist: inactive; RGS4 pot: inactive; MrgX1 allo act: inactive; MrgX1 ag confirm: 208.1%*; HEK293 Ca flux: inactive; HEK293 Ca counter: inactive; HEK293 Ca cntr2: 45.4*

Results for CCOc1ccc(N/C(N)=N/c2nc(C)cc(C)n2)cc1 ?
MrgX1 ag: 142*; RGS4 inh: inactive; MrgX1 antagonist: inactive; RGS4 pot: inactive; MrgX1 allo act: inactive; MrgX1 ag confirm: 434.3%*; HEK293 Ca flux: inactive; HEK293 Ca counter: inactive; HEK293 Ca cntr2: 94.4*

What do the screens show for `CCOc1ccccc1C(=O)Nc1ccc2c(c1)C(=O)NC2=O`?
MrgX1 ag: inactive; RGS4 inh: inactive; MrgX1 antagonist: inactive; RGS4 pot: inactive; MrgX1 allo act: inactive

What do the screens show for `Cc1cccc(C(=O)NC(=S)NNC(=O)c2cccs2)c1`?
MrgX1 ag: 173*; RGS4 inh: inactive; MrgX1 antagonist: inactive; RGS4 pot: inactive; MrgX1 allo act: inactive; MrgX1 ag confirm: 646.5%*; HEK293 Ca flux: inactive; HEK293 Ca counter: inactive; HEK293 Ca cntr2: 140*

Results for Cc1cc(C)nc(/N=C(\N)Nc2ccc(SC(F)F)cc2)n1 ?
MrgX1 ag: 57*; RGS4 inh: inactive; MrgX1 antagonist: inactive; RGS4 pot: inactive; MrgX1 allo act: inactive; MrgX1 ag confirm: 443.8%*; HEK293 Ca flux: inactive; HEK293 Ca counter: inactive; HEK293 Ca cntr2: 97.7*

What do the screens show for `COC(=O)c1cc(=O)n(CCc2ccccc2F)c(=Nc2ccc(F)c(Cl)c2)s1`?
MrgX1 ag: inactive; RGS4 inh: inactive; MrgX1 antagonist: inactive; RGS4 pot: inactive; MrgX1 allo act: inactive

What do the screens show for `Cc1ccc(NC(=O)C(=O)Nc2ccc(C)cn2)nc1`?
MrgX1 ag: inactive; RGS4 inh: inactive; MrgX1 antagonist: inactive; RGS4 pot: inactive; MrgX1 allo act: inactive

What do the screens show for `COc1cc(OC)c(NS(=O)(=O)c2cc(Br)cnc2N)cc1Cl`?
MrgX1 ag: inactive; RGS4 inh: inactive; MrgX1 antagonist: inactive; RGS4 pot: inactive; MrgX1 allo act: inactive

What do the screens show for `CC1=Nc2ccc(C)c3nc(C)cc(c23)N1c1ccc(C)cc1`?
MrgX1 ag: 37.6*; RGS4 inh: inactive; MrgX1 antagonist: inactive; RGS4 pot: inactive; MrgX1 allo act: inactive; MrgX1 ag confirm: 191.5%*; HEK293 Ca flux: inactive; HEK293 Ca counter: inactive; HEK293 Ca cntr2: inactive

Results for CCCCCC(=O)N/N=C(\C)c1ccccn1 ?
MrgX1 ag: 86*; RGS4 inh: inactive; MrgX1 antagonist: inactive; RGS4 pot: inactive; MrgX1 allo act: inactive; MrgX1 ag confirm: inactive; HEK293 Ca flux: inactive; HEK293 Ca counter: inactive; HEK293 Ca cntr2: inactive

Results for COc1ccc(C2(c3ccc(OC)cc3)NC(=O)N(CC(=O)Nc3cc(C)ccc3OC)C2=O)cc1 ?
MrgX1 ag: inactive; RGS4 inh: inactive; MrgX1 antagonist: inactive; RGS4 pot: inactive; MrgX1 allo act: inactive

Results for CN1CCc2c(sc3c2C(=O)NC(c2cccs2)N3)C1 (stereo not given) ?
MrgX1 ag: 40.2*; RGS4 inh: inactive; MrgX1 antagonist: inactive; RGS4 pot: inactive; MrgX1 allo act: inactive; MrgX1 ag confirm: inactive; HEK293 Ca flux: inactive; HEK293 Ca counter: inactive; HEK293 Ca cntr2: inactive

What do the screens show for `CCOC(=O)[C@@H]1[C@H]2COc3cc(OC)ccc3[C@@H]2N2C(=O)N(c3ccc(OC)cc3)C(=O)[C@]12C`?
MrgX1 ag: inactive; RGS4 inh: inactive; MrgX1 antagonist: inactive; RGS4 pot: inactive; MrgX1 allo act: inactive

What do the screens show for `Cc1ccc(-c2ccc(CCC(=O)O)n2Cc2ccco2)cc1`?
MrgX1 ag: 30.5*; RGS4 inh: inactive; MrgX1 antagonist: inactive; RGS4 pot: inactive; MrgX1 allo act: inactive; MrgX1 ag confirm: 128.6%*; HEK293 Ca flux: inactive; HEK293 Ca counter: inactive; HEK293 Ca cntr2: inactive

How did COC(=O)C1=C(C)N(CCCC(=O)O)C(=O)NC1c1ccccc1OS(=O)(=O)c1ccc([N+](=O)[O-])cc1 (stereo not given) do in these assays?
MrgX1 ag: inactive; RGS4 inh: inactive; MrgX1 antagonist: inactive; RGS4 pot: inactive; MrgX1 allo act: inactive

How did CC(C)CN(C(=O)c1ccc(-n2cncn2)c([N+](=O)[O-])c1)C1CCS(=O)(=O)C1 (stereo not given) do in these assays?
MrgX1 ag: inactive; RGS4 inh: inactive; MrgX1 antagonist: inactive; RGS4 pot: inactive; MrgX1 allo act: inactive

What do the screens show for `CN(CC(=O)Nc1ccc(F)c(F)c1F)C(=O)c1ccc2c(c1)OCCO2`?
MrgX1 ag: inactive; RGS4 inh: inactive; MrgX1 antagonist: inactive; RGS4 pot: inactive; MrgX1 allo act: inactive

What do the screens show for `COc1ccc2c(c1OC)C(=O)N(c1cccc(NC(C)=O)c1)C2`?
MrgX1 ag: 26.9*; RGS4 inh: inactive; MrgX1 antagonist: inactive; RGS4 pot: inactive; MrgX1 allo act: inactive; MrgX1 ag confirm: 118.7%*; HEK293 Ca flux: inactive; HEK293 Ca counter: inactive; HEK293 Ca cntr2: inactive

How did Oc1c(C(c2ccccn2)N2CCCCC2)cc(Cl)c2cccnc12 (stereo not given) do in these assays?
MrgX1 ag: 32.3*; RGS4 inh: inactive; MrgX1 antagonist: inactive; RGS4 pot: inactive; MrgX1 allo act: inactive; MrgX1 ag confirm: 97.2%*; HEK293 Ca flux: inactive; HEK293 Ca counter: inactive; HEK293 Ca cntr2: inactive

Results for O=C(N/N=C/c1ccc(OC2CSC2)cc1)c1ccccc1 ?
MrgX1 ag: inactive; RGS4 inh: inactive; MrgX1 antagonist: inactive; RGS4 pot: inactive; MrgX1 allo act: inactive
